Assay results published in ChEMBL document CHEMBL4257584, “Sterol 14α-Demethylase Structure-Based Optimization of Drug Candidates for Human Infections with the Protozoan Trypanosomatidae” (J Med Chem, 2018).

Tested on: not listed separately
Experiment: Plasma concentration in BALB/c mouse assessed as time until the compound becomes undetectable at 25 mg/kg, po via gavage […]
Format: ADME, organism-based
Details: in vivo
In short: (§1)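 Single oral gavage dose of 25 mg/kg in BALB/c mice; blood sampled at 1, 2, 4, 6, 10, 16, 24 h. Plasma is diluted in PBS with ketoconazole internal standard, extracted with 80% acetonitrile, dried and redissolved. Analysed by reversed-phase HPLC with UV at 291/250 nm, 0.1 μM detection limit. Lifetime is time until undetectable.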

Compound	Time
[2H]c1c([2H])c([2H])c(-c2ccc([C@H](Cn3ccnc3)NC(=O)c3ccc(-c4nnc(-c5ccccc5)o4)cc3)c(Cl)c2)c([2H])c1[2H]	< 16 h

Tested on: not listed separately
Experiment: Intrinsic clearance in Sprague-Dawley rat liver microsomes at 1 uM preincubated for 5 mins followed by NADPH addition and measured after 45 mins by LC/MS/MS analysis
Format: ADME, microsome
Details: read-out: CLH

Compound	CLint scaled at 1 µM
[2H]c1c([2H])c([2H])c(-c2ccc([C@H](Cn3ccnc3)NC(=O)c3ccc(-c4nnc(-c5ccccc5)o4)cc3)c(Cl)c2)c([2H])c1[2H]	131 mL/min/kg
O=C(N[C@@H](Cn1ccnc1)c1ccc(-c2ccc(F)cc2)cc1F)c1ccc(-c2nnc(-c3ccccc3)o2)cc1	17.7 mL/min/kg

Tested on: not listed separately
Experiment: Intrinsic clearance in CD1 mouse liver microsomes at 1 uM preincubated for 5 mins followed by NADPH addition and measured after 45 mins by LC/MS/MS analysis
Format: ADME, microsome
Details: read-out: CLH

Compound	CLint scaled at 1 µM
[2H]c1c([2H])c([2H])c(-c2ccc([C@H](Cn3ccnc3)NC(=O)c3ccc(-c4nnc(-c5ccccc5)o4)cc3)c(Cl)c2)c([2H])c1[2H]	220 mL/min/kg
O=C(N[C@@H](Cn1ccnc1)c1ccc(-c2ccc(F)cc2)cc1F)c1ccc(-c2nnc(-c3ccccc3)o2)cc1	145 mL/min/kg

Tested on: not listed separately
Experiment: Drug uptake in BALB/c mouse lungs at 25 mg/kg, po via gavage measured after 4 hrs post dose by […]
Format: ADME, organism-based, Lung
Details: read-out: Drug uptake
In short: (§2)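 BALB/c mice get a single oral gavage dose of 25 mg/kg; tissues are collected 4 h post-dose. About 100 mg tissue is diluted 5-fold in PBS and homogenized. Homogenate is extracted as for plasma (ketoconazole internal standard, acetonitrile extraction) and quantified by HPLC-UV at 291 nm, 0.1 μM detection limit, n=2.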

Compound	concentration at 4 h
[2H]c1c([2H])c([2H])c(-c2ccc([C@H](Cn3ccnc3)NC(=O)c3ccc(-c4nnc(-c5ccccc5)o4)cc3)c(Cl)c2)c([2H])c1[2H]	26 µM
O=C(N[C@@H](Cn1ccnc1)c1ccc(-c2ccc(F)cc2)cc1F)c1ccc(-c2nnc(-c3ccccc3)o2)cc1	74 µM

Tested on: not listed separately
Experiment: Lipophilicity, log P of the compound
Format: physicochemical
Details: octanol/water

Compound	logP
O=C(N[C@@H](Cn1ccnc1)c1ccc(-c2ccc(F)cc2)cc1F)c1ccc(-c2nnc(-c3ccccc3)o2)cc1	5.44

Tested on: not listed separately
Experiment: Half life in Sprague-Dawley rat liver microsomes at 1 uM preincubated for 5 mins followed by NADPH addition and measured by LC/MS/MS analysis
Format: ADME, microsome
Details: microsomes, 1 µM

Compound	t1/2
[2H]c1c([2H])c([2H])c(-c2ccc([C@H](Cn3ccnc3)NC(=O)c3ccc(-c4nnc(-c5ccccc5)o4)cc3)c(Cl)c2)c([2H])c1[2H]	22 min
O=C(N[C@@H](Cn1ccnc1)c1ccc(-c2ccc(F)cc2)cc1F)c1ccc(-c2nnc(-c3ccccc3)o2)cc1	158 min

Tested on: Trypanosoma cruzi
Experiment: Antiparasitic activity against GFP-expressing Trypanosoma cruzi Tulahuen amastigote formss infected in cardiomyocytes assessed as reduction in rate of parasite multiplication within infected cardiomyocytes measured at 72 hrs post infection by fluorescence microscopy
Format: functional, organism-based
Details: not given
In short: (§3)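 GFP-expressing trypomastigotes (Tulahuen or Y strain) infect cardiomyocyte monolayers at 10 parasites per cell, in DMEM + 10% FBS. Unbound parasites are washed off. At 24 h of infection, inhibitors at 0.5–25 nM in DMSO/DMEM are added and cultured 48 h. Read-out is at 72 h post-infection as GFP fluorescence (RFU) after PBS wash; microscopy uses paraformaldehyde fixation, DAPI and phalloidin stain. Triplicate.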

Compound	EC50
O=C(N[C@@H](Cn1ccnc1)c1ccc(-c2ccc(F)cc2)cc1F)c1ccc(-c2nnc(-c3ccccc3)o2)cc1	1 nM

Tested on: not listed separately
Experiment: Maximum plasma concentration in BALB/c mouse at 25 mg/kg, po via gavage by […]
Format: ADME, organism-based
Parameters: dose 25 mg/kg, route oral
Details: not given
In short: as §1

Compound	Cmax
[2H]c1c([2H])c([2H])c(-c2ccc([C@H](Cn3ccnc3)NC(=O)c3ccc(-c4nnc(-c5ccccc5)o4)cc3)c(Cl)c2)c([2H])c1[2H]	15 µM
O=C(N[C@@H](Cn1ccnc1)c1ccc(-c2ccc(F)cc2)cc1F)c1ccc(-c2nnc(-c3ccccc3)o2)cc1	24 µM

Tested on: not listed separately
Experiment: Drug uptake in BALB/c mouse liver at 25 mg/kg, po via gavage measured after 4 hrs post dose by […]
Format: ADME, organism-based
Details: read-out: Drug uptake
In short: as §2

Compound	concentration at 4 h
[2H]c1c([2H])c([2H])c(-c2ccc([C@H](Cn3ccnc3)NC(=O)c3ccc(-c4nnc(-c5ccccc5)o4)cc3)c(Cl)c2)c([2H])c1[2H]	17 µM
O=C(N[C@@H](Cn1ccnc1)c1ccc(-c2ccc(F)cc2)cc1F)c1ccc(-c2nnc(-c3ccccc3)o2)cc1	34 µM

Tested on: not listed separately
Experiment: Half life in CD1 mouse liver microsomes at 1 uM preincubated for 5 mins followed by NADPH addition and measured by LC/MS/MS analysis
Format: ADME, microsome
Details: mouse, microsomes, 1 µM

Compound	t1/2
[2H]c1c([2H])c([2H])c(-c2ccc([C@H](Cn3ccnc3)NC(=O)c3ccc(-c4nnc(-c5ccccc5)o4)cc3)c(Cl)c2)c([2H])c1[2H]	25 min
O=C(N[C@@H](Cn1ccnc1)c1ccc(-c2ccc(F)cc2)cc1F)c1ccc(-c2nnc(-c3ccccc3)o2)cc1	38 min

Molecular target: Sterol 14-alpha demethylase (Trypanosoma cruzi (strain CL Brener), UniProt Q7Z1V1)
Experiment: Binding affinity to Trypanosoma cruzi Y CYP51A expressed in Escherichia coli
Details: not given
In short: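 Recombinant CYP51A from Y strain T. cruzi, expressed in E. coli and purified, titrated spectrally at 0.5 μM P450 in 5 cm path cuvettes with ligand over 0.1–1 μM. Type of absorbance change in difference spectra Δ(A430-A411) plotted against ligand concentration. Apparent Kd obtained by fitting to the Morrison quadratic tight-binding equation by nonlinear regression.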

Chain of Sterol 14-alpha demethylase (Q7Z1V1 whole entry): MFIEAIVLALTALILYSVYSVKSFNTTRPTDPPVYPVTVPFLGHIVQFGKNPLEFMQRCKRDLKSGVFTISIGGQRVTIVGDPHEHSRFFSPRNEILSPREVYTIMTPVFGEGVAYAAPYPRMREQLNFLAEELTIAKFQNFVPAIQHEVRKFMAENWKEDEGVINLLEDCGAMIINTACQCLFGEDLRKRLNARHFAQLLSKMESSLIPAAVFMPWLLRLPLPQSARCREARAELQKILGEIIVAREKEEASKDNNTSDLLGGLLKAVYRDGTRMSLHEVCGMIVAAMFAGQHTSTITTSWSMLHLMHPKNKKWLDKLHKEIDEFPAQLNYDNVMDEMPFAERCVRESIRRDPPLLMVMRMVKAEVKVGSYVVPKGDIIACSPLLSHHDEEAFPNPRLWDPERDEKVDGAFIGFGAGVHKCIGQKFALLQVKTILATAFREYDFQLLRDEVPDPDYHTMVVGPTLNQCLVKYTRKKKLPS

Compound	Kd
O=C(N[C@@H](Cn1ccnc1)c1ccc(-c2ccc(F)cc2)cc1F)c1ccc(-c2nnc(-c3ccccc3)o2)cc1	6.8 nM

Tested on: Trypanosoma cruzi
Experiment: Antiparasitic activity against GFP-expressing Trypanosoma cruzi Y amastigote formss infected in cardiomyocytes assessed as reduction in rate of parasite multiplication within infected cardiomyocytes measured at 72 hrs post infection by fluorescence microscopy
Format: functional, organism-based
Details: not given
In short: as §3

Compound	EC50
O=C(N[C@@H](Cn1ccnc1)c1ccc(-c2ccc(F)cc2)cc1F)c1ccc(-c2nnc(-c3ccccc3)o2)cc1	1.5 nM

Tested on: not listed separately
Experiment: Intrinsic clearance in human liver microsomes at 1 uM preincubated for 5 mins followed by NADPH addition and measured after 45 mins by LC/MS/MS analysis
Format: ADME, microsome
Details: read-out: CLH

Compound	CLint scaled at 1 µM
[2H]c1c([2H])c([2H])c(-c2ccc([C@H](Cn3ccnc3)NC(=O)c3ccc(-c4nnc(-c5ccccc5)o4)cc3)c(Cl)c2)c([2H])c1[2H]	21.2 mL/min/kg
O=C(N[C@@H](Cn1ccnc1)c1ccc(-c2ccc(F)cc2)cc1F)c1ccc(-c2nnc(-c3ccccc3)o2)cc1	29.9 mL/min/kg

Tested on: not listed separately
Experiment: Drug uptake in BALB/c mouse blood at 25 mg/kg, po via gavage measured after 4 hrs post dose by […]
Format: ADME, organism-based
Details: read-out: Drug uptake
In short: as §2

Compound	concentration at 4 h
[2H]c1c([2H])c([2H])c(-c2ccc([C@H](Cn3ccnc3)NC(=O)c3ccc(-c4nnc(-c5ccccc5)o4)cc3)c(Cl)c2)c([2H])c1[2H]	4 µM
O=C(N[C@@H](Cn1ccnc1)c1ccc(-c2ccc(F)cc2)cc1F)c1ccc(-c2nnc(-c3ccccc3)o2)cc1	22 µM

Molecular target: Putative lanosterol 14-alpha-demethylase (Leishmania infantum, UniProt A2TEF2)
Experiment: Binding affinity to Leishmania infantum CYP51 expressed in Escherichia coli
Details: not given
In short: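 Purified E. coli-expressed L. infantum CYP51 at 0.5 μM is titrated with ligand at 0.1–1 μM in 5 cm path cuvettes. Difference-spectrum absorbance change Δ(A430−A411) is plotted against ligand concentration. Apparent Kd comes from a Morrison (quadratic) tight-binding fit by nonlinear regression.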

Chain of Putative lanosterol 14-alpha-demethylase (A2TEF2 whole entry): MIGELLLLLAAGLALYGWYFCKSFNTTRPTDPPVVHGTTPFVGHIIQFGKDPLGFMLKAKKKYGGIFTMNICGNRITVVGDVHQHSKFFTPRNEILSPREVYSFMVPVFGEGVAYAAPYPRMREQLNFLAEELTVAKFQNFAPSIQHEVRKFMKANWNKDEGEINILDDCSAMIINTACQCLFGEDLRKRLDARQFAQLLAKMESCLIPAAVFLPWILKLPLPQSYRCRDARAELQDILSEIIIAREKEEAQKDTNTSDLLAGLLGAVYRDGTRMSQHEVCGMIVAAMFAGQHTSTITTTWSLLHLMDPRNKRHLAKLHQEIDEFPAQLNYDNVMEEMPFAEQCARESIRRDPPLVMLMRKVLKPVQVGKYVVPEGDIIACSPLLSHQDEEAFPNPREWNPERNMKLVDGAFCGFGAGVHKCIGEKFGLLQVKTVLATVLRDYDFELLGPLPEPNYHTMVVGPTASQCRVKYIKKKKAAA

Compound	Kd
O=C(N[C@@H](Cn1ccnc1)c1ccc(-c2ccc(F)cc2)cc1F)c1ccc(-c2nnc(-c3ccccc3)o2)cc1	8.4 nM

Tested on: not listed separately
Experiment: Hepatic clearance in CD1 mouse liver microsomes at 1 uM preincubated for 5 mins followed by NADPH addition and measured after 45 mins by LC/MS/MS analysis
Format: ADME, microsome
Details: not given

Compound	CLhep predicted at 1 µM
[2H]c1c([2H])c([2H])c(-c2ccc([C@H](Cn3ccnc3)NC(=O)c3ccc(-c4nnc(-c5ccccc5)o4)cc3)c(Cl)c2)c([2H])c1[2H]	63.9 mL/min/kg
O=C(N[C@@H](Cn1ccnc1)c1ccc(-c2ccc(F)cc2)cc1F)c1ccc(-c2nnc(-c3ccccc3)o2)cc1	55.6 mL/min/kg

Tested on: not listed separately
Experiment: Hepatic clearance in human liver microsomes at 1 uM preincubated for 5 mins followed by NADPH addition and measured after 45 mins by LC/MS/MS analysis
Format: ADME, microsome
Details: not given

Compound	CLhep predicted at 1 µM
[2H]c1c([2H])c([2H])c(-c2ccc([C@H](Cn3ccnc3)NC(=O)c3ccc(-c4nnc(-c5ccccc5)o4)cc3)c(Cl)c2)c([2H])c1[2H]	10.6 mL/min/kg
O=C(N[C@@H](Cn1ccnc1)c1ccc(-c2ccc(F)cc2)cc1F)c1ccc(-c2nnc(-c3ccccc3)o2)cc1	12.3 mL/min/kg

Tested on: not listed separately
Experiment: Hepatic clearance in Sprague-Dawley rat liver microsomes at 1 uM preincubated for 5 mins followed by NADPH addition and measured after 45 mins by LC/MS/MS analysis
Format: ADME, microsome
Details: not given
In short: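 Pooled liver microsomes at 0.5 mg/mL: human (mixed gender), male Sprague-Dawley rat, or male CD-1 mouse, with test compound at 1 μM, triplicate. In vitro t1/2 is scaled to CLint (45 mg microsomes/g liver; 45 g liver/kg scaling factor). CLhep uses well-stirred model with hepatic blood flow 21 (human), 70 (rat), 90 (mouse) mL/min/kg.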

Compound	CLhep predicted at 1 µM
[2H]c1c([2H])c([2H])c(-c2ccc([C@H](Cn3ccnc3)NC(=O)c3ccc(-c4nnc(-c5ccccc5)o4)cc3)c(Cl)c2)c([2H])c1[2H]	45.6 mL/min/kg
O=C(N[C@@H](Cn1ccnc1)c1ccc(-c2ccc(F)cc2)cc1F)c1ccc(-c2nnc(-c3ccccc3)o2)cc1	14.2 mL/min/kg

Tested on: not listed separately
Experiment: Drug uptake in BALB/c mouse spleen at 25 mg/kg, po via gavage measured after 4 hrs post dose by […]
Format: ADME, organism-based
Details: read-out: Drug uptake
In short: as §2

Compound	concentration at 4 h
[2H]c1c([2H])c([2H])c(-c2ccc([C@H](Cn3ccnc3)NC(=O)c3ccc(-c4nnc(-c5ccccc5)o4)cc3)c(Cl)c2)c([2H])c1[2H]	3 µM
O=C(N[C@@H](Cn1ccnc1)c1ccc(-c2ccc(F)cc2)cc1F)c1ccc(-c2nnc(-c3ccccc3)o2)cc1	21 µM

Tested on: not listed separately
Experiment: Drug uptake in BALB/c mouse brain at 25 mg/kg, po via gavage measured after 4 hrs post dose by […]
Format: ADME, organism-based
Details: read-out: Drug uptake
In short: as §2

Compound	concentration at 4 h
[2H]c1c([2H])c([2H])c(-c2ccc([C@H](Cn3ccnc3)NC(=O)c3ccc(-c4nnc(-c5ccccc5)o4)cc3)c(Cl)c2)c([2H])c1[2H]	0.2 µM
O=C(N[C@@H](Cn1ccnc1)c1ccc(-c2ccc(F)cc2)cc1F)c1ccc(-c2nnc(-c3ccccc3)o2)cc1	1 µM

Tested on: not listed separately
Experiment: Half life in human liver microsomes at 1 uM preincubated for 5 mins followed by NADPH addition and measured by LC/MS/MS analysis
Format: ADME, microsome
Details: microsomes, 1 µM

Compound	t1/2
[2H]c1c([2H])c([2H])c(-c2ccc([C@H](Cn3ccnc3)NC(=O)c3ccc(-c4nnc(-c5ccccc5)o4)cc3)c(Cl)c2)c([2H])c1[2H]	58 min
O=C(N[C@@H](Cn1ccnc1)c1ccc(-c2ccc(F)cc2)cc1F)c1ccc(-c2nnc(-c3ccccc3)o2)cc1	42 min

Tested on: not listed separately
Experiment: Drug uptake in BALB/c mouse heart at 25 mg/kg, po via gavage measured after 4 hrs post dose by […]
Format: ADME, organism-based
Details: read-out: Drug uptake
In short: as §2

Compound	concentration at 4 h
[2H]c1c([2H])c([2H])c(-c2ccc([C@H](Cn3ccnc3)NC(=O)c3ccc(-c4nnc(-c5ccccc5)o4)cc3)c(Cl)c2)c([2H])c1[2H]	3 µM
O=C(N[C@@H](Cn1ccnc1)c1ccc(-c2ccc(F)cc2)cc1F)c1ccc(-c2nnc(-c3ccccc3)o2)cc1	16 µM
